According to ChEMBL document CHEMBL3120083, “Discovery of N-[4-[6-tert-butyl-5-methoxy-8-(6-methoxy-2-oxo-1H-pyridin-3-yl)-3-quinolyl]phenyl]methanesulfonamide (RG7109), a potent inhibitor of the hepatitis C virus NS5B polymerase” (J Med Chem, 2014):
Values belong to the molecule of their own block, whether it stands above or below them.

Key:
[1] = test system: Hepatitis C virus; experiment: Antiviral activity against Hepatitis C virus genotype 1a H77 infected in human 2209-23 cells after 72 hrs by luciferase reporter gene assay; format: functional, organism-based, Hepacivirus hominis; settings: genotype 1a H77, 2209-23, 72 h
[2] = test system: Hepatitis C virus; experiment: Antiviral activity against Hepatitis C virus genotype 1b Con1 infected in human 2209-23 cells after 72 hrs by luciferase reporter gene assay; format: functional, organism-based, Hepacivirus hominis; settings: isolate Con1, 2209-23, 72 h
Method in brief: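 Stable GT-1b Con1 subgenomic replicon cell line expressing a renilla luciferase reporter, used as the readout of inhibition. EC50 from luciferase signal, n 2.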

[3] = test system: Hepatitis C virus; experiment: Antiviral activity against Hepatitis C virus genotype 1b clinical isolate RO-3 expressing NS5B assessed as inhibition of viral replication after 4 days by luciferase reporter gene assay; format: functional, organism-based, Hepacivirus hominis; settings: genotype 1b clinical isolate RO-3, 96 h
[4] = test system: Hepatitis C virus; experiment: Antiviral activity against Hepatitis C virus genotype 1b Con1 infected in human 2209-23 cells after 72 hrs by luciferase reporter gene assay in presence of 40% human serum; format: functional, organism-based, Hepacivirus hominis; settings: isolate Con1, 2209-23, 72 h
[5] = Cmax in Beagle dog at 30 mg/kg, po of amorphus MBP compound; format: ADME, organism-based, Canis lupus familiaris; design: dose 30 mg/kg, route oral; settings: in vivo
Method in brief: (§1)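 Single oral dose by gavage in 2% Klucel LF in water (the amorphous MBP was made by solvent-controlled co-precipitation with Eudragit L100-55 from DMA into chilled pH 3.0 dilute HCl), n = 3. EDTA blood typically sampled at 0.25, 0.5, 1, 2, 4, 6, 8 and 24 h. Plasma levels by LC/MS/MS after acetonitrile protein precipitation.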

[6] = test system: Hepatitis C virus; experiment: Antiviral activity against Hepatitis C virus genotype 1a clinical isolate RO-38 expressing NS5B assessed as inhibition of viral replication after 4 days by luciferase reporter gene assay; format: functional, organism-based, Hepacivirus hominis; settings: genotype 1a clinical isolate RO-38, 96 h
[7] = test system: Hepatitis C virus; experiment: Antiviral activity against Hepatitis C virus genotype 1a clinical isolate RO-35 expressing NS5B assessed as inhibition of viral replication after 4 days by luciferase reporter gene assay; format: functional, organism-based, Hepacivirus hominis; settings: genotype 1a clinical isolate RO-35, 96 h
[8] = Drug uptake in Beagle dog at 30 mg/kg, po of amorphus MBP compound measured at 8 hrs; format: ADME, organism-based, Canis lupus familiaris; design: dose 30 mg/kg, route oral; settings: in vivo, read-out: Drug uptake; method in brief: as §1
[9] = test system: Hepatitis C virus; experiment: Antiviral activity against Hepatitis C virus genotype 1a H77 expressing NS5B assessed as inhibition of viral replication after 4 days by luciferase reporter gene assay; format: functional, organism-based, Hepacivirus hominis; settings: genotype 1a H77, 96 h
[10] = test system: Hepatitis C virus; experiment: Antiviral activity against Hepatitis C virus genotype 1b clinical isolate RO-8 expressing NS5B assessed as inhibition of viral replication after 4 days by luciferase reporter gene assay; format: functional, organism-based, Hepacivirus hominis; settings: genotype 1b clinical isolate RO-8, 96 h
[11] = AUC (0 to infinity) in Wistar/Han rat at 30 mg/kg, po of amorphus MBP compound; format: ADME, organism-based; design: time infinity, dose 30 mg/kg, route oral; settings: plasma; method in brief: as §1
[12] = test system: Hepatitis C virus; experiment: Antiviral activity against Hepatitis C virus genotype 1a clinical isolate RO-28 expressing NS5B assessed as inhibition of viral replication after 4 days by luciferase reporter gene assay; format: functional, organism-based, Hepacivirus hominis; settings: genotype 1a clinical isolate RO-28, 96 h
[13] = test system: Hepatitis C virus; experiment: Antiviral activity against Hepatitis C virus genotype 1b clinical isolate RO-1 expressing NS5B assessed as inhibition of viral replication after 4 days by luciferase reporter gene assay; format: functional, organism-based, Hepacivirus hominis; settings: genotype 1b clinical isolate RO-1, 96 h
[14] = Oral bioavailability in Wistar/Han rat at 30 mg/kg of amorphus MBP compound; format: ADME, organism-based; settings: in vivo; method in brief: as §1
[15] = test system: Hepatitis C virus; experiment: Antiviral activity against Hepatitis C virus genotype 1a clinical isolate RO-34 expressing NS5B assessed as inhibition of viral replication after 4 days by luciferase reporter gene assay; format: functional, organism-based, Hepacivirus hominis; settings: genotype 1a clinical isolate RO-34, 96 h
[16] = test system: Hepatitis C virus; experiment: Antiviral activity against Hepatitis C virus genotype 1a H77 infected in human 2209-23 cells after 72 hrs by luciferase reporter gene assay in presence of 40% human serum; format: functional, organism-based, Hepacivirus hominis; settings: genotype 1a H77, 2209-23, 72 h
[17] = test system: Hepatitis C virus; experiment: Antiviral activity against Hepatitis C virus genotype 1b clinical isolate RO-2 expressing NS5B assessed as inhibition of viral replication after 4 days by luciferase reporter gene assay; format: functional, organism-based, Hepacivirus hominis; settings: genotype 1b clinical isolate RO-2, 96 h
[18] = Half life in Wistar/Han rat at 2.6 mg/kg, iv; format: ADME, organism-based; design: dose 2.6 mg/kg, route intravenous; settings: in vivo
Method in brief: (§2)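 Single IV bolus by tail vein or jugular cannula in 2% dimethyl acetamide/20% PEG400/23.4% HPBCD, n = 3. EDTA blood taken at typically 0.08, 0.25, 0.5, 1, 2, 4, 6, 8 and 24 h. Plasma assayed by LC/MS/MS after acetonitrile protein precipitation; clearance, Vdss and t1/2 derived from the plasma data.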

[19] = test system: Hepatitis C virus; experiment: Antiviral activity against Hepatitis C virus genotype 1a clinical isolate RO-33 expressing NS5B assessed as inhibition of viral replication after 4 days by luciferase reporter gene assay; format: functional, organism-based, Hepacivirus hominis; settings: genotype 1a clinical isolate RO-33, 96 h
[20] = Volume of distribution at steady state in Wistar/Han rat at 2.6 mg/kg, iv; format: ADME, organism-based; design: dose 2.6 mg/kg, route intravenous; settings: in vivo, read-out: Vdss; method in brief: as §2
[21] = test system: Hepatitis C virus; experiment: Antiviral activity against Hepatitis C virus genotype 1b clinical isolate RO-10 expressing NS5B assessed as inhibition of viral replication after 4 days by luciferase reporter gene assay; format: functional, organism-based, Hepacivirus hominis; settings: genotype 1b clinical isolate RO-10, 96 h
[22] = test system: Hepatitis C virus; experiment: Antiviral activity against Hepatitis C virus genotype 1b clinical isolate RO-4 expressing NS5B assessed as inhibition of viral replication after 4 days by luciferase reporter gene assay; format: functional, organism-based, Hepacivirus hominis; settings: genotype 1b clinical isolate RO-4, 96 h
[23] = Clearance in Beagle dog at 0.86 mg/kg, iv; format: ADME, organism-based, Canis lupus familiaris; design: dose 0.86 mg/kg, route intravenous; settings: in vivo; method in brief: as §2
[24] = Clearance in Wistar/Han rat at 2.6 mg/kg, iv; format: ADME, organism-based; design: dose 2.6 mg/kg, route intravenous; settings: in vivo; method in brief: as §2
[25] = test system: Hepatitis C virus; experiment: Antiviral activity against Hepatitis C virus genotype 1a clinical isolate RO-41 expressing NS5B assessed as inhibition of viral replication after 4 days by luciferase reporter gene assay; format: functional, organism-based, Hepacivirus hominis; settings: genotype 1a clinical isolate RO-41, 96 h
[26] = test system: Hepatitis C virus; experiment: Antiviral activity against Hepatitis C virus genotype 1b Con1 expressing NS5B assessed as inhibition of viral replication after 4 days by luciferase reporter gene assay; format: functional, organism-based, Hepacivirus hominis; settings: isolate Con1, 96 h
[27] = Oral bioavailability in Beagle dog at 30 mg/kg of amorphus MBP compound; format: ADME, organism-based, Canis lupus familiaris; settings: in vivo; method in brief: as §1
[28] = Thermodynamic solubility of the compound; format: physicochemical; settings: read-out: Therm_solubility
[29] = Half life in Beagle dog at 0.86 mg/kg, iv; format: ADME, organism-based, Canis lupus familiaris; design: dose 0.86 mg/kg, route intravenous; settings: in vivo; method in brief: as §2
[30] = test system: Hepatitis C virus; experiment: Antiviral activity against Hepatitis C virus genotype 1a clinical isolate RO-18 expressing NS5B assessed as inhibition of viral replication after 4 days by luciferase reporter gene assay; format: functional, organism-based, Hepacivirus hominis; settings: genotype 1a clinical isolate RO-18, 96 h
[31] = Volume of distribution at steady state in Beagle dog at 0.86 mg/kg, iv; format: ADME, organism-based, Canis lupus familiaris; design: dose 0.86 mg/kg, route intravenous; settings: in vivo, read-out: Vdss; method in brief: as §2
[32] = test system: Hepatitis C virus; experiment: Antiviral activity against Hepatitis C virus genotype 1b clinical isolate RO-9 expressing NS5B assessed as inhibition of viral replication after 4 days by luciferase reporter gene assay; format: functional, organism-based, Hepacivirus hominis; settings: genotype 1b clinical isolate RO-9, 96 h
[33] = Drug uptake in Wistar/Han rat at 30 mg/kg, po of amorphus MBP compound measured at 8 hrs; format: ADME, organism-based; design: dose 30 mg/kg, route oral; settings: in vivo, read-out: Drug uptake; method in brief: as §1
[34] = Cmax in Wistar/Han rat at 30 mg/kg, po of amorphus MBP compound; format: ADME, organism-based; design: dose 30 mg/kg, route oral; settings: in vivo; method in brief: as §1
[35] = AUC (0 to infinity) in Beagle dog at 30 mg/kg, po of amorphus MBP compound; format: ADME, organism-based, Canis lupus familiaris; design: time infinity, dose 30 mg/kg, route oral; settings: plasma; method in brief: as §1
[36] = test system: Hepatitis C virus; experiment: Antiviral activity against Hepatitis C virus genotype 1b clinical isolate RO-7 expressing NS5B assessed as inhibition of viral replication after 4 days by luciferase reporter gene assay; format: functional, organism-based, Hepacivirus hominis; settings: genotype 1b clinical isolate RO-7, 96 h
[37] = test system: Hepatocyte; experiment: Intrinsic clearance in human hepatocytes assessed per 10^6 cells; format: ADME, cell-based
Method in brief: (§3)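 Suspended hepatocytes (about 1.0×10^6 cells/mL) in Williams' medium E with glutamine, antibiotics, insulin, dexamethasone and 10% FCS, 37 °C, 5% CO2, shaken at 900 rpm. Compound at 0.1–10.0 μM. Stopped with methanol plus internal standard at 2–180 min. Parent remaining by LC/MS/MS peak area ratio, in duplicate.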

[38] = test system: Hepatocyte; experiment: Intrinsic clearance in rat hepatocytes assessed per 10^6 cells; format: ADME, cell-based; method in brief: as §3

EC50 [1]: 4 nM
EC50 [2]: 1 nM
SMILES: COc1c(C(C)(C)C)cc(-n2ccc(=O)[nH]c2=O)c2ccc(-c3ccc(NS(C)(=O)=O)cc3)cc12

EC50 [1]: 3 nM
EC50 [2]: 1.5 nM
SMILES: COc1c(C(C)(C)C)cc(-c2cn(C)c(=O)[nH]c2=O)c2ncc(-c3ccc(NS(C)(=O)=O)cc3)cc12

EC90 [4]: 128 nM
EC90 [16]: 531 nM
SMILES: COc1c(/C=C/c2ccc(NS(C)(=O)=O)cc2)cc(-c2cc(F)c[nH]c2=O)cc1C(C)(C)C

Second part, the molecule before the results:

SMILES: COc1ccc(-c2cc(C(C)(C)C)c(OC)c3cc(-c4ccc(NS(C)(=O)=O)cc4)cnc23)c(=O)[nH]1
EC50 [3]: 0.43 nM
EC50 [4]: 3.8 nM
EC90 [4]: 19 nM
Cmax [5]: 1500 ng/mL
EC50 [6]: 4.3 nM
EC50 [7]: 0.3 nM
concentration at 8 h [8]: 990 ng/mL
EC50 [9]: 0.3 nM
EC50 [10]: 0.33 nM
AUC(0-inf) [11]: 13800 ng·h/mL
EC50 [12]: 0.9 nM
EC50 [2]: 1 nM
EC50 [13]: 0.11 nM
bioavailability [14]: 26%
EC50 [15]: 0.5 nM
EC50 [16]: 10 nM
EC90 [16]: 63 nM
EC50 [17]: 0.19 nM
half-life [18]: 4.3 h
EC50 [19]: 0.6 nM
Vd [20]: 2.2 L/kg
EC50 [21]: 0.34 nM
EC50 [22]: 0.11 nM
clearance [23]: 7.5 mL/min/kg
clearance [24]: 11.4 mL/min/kg
EC50 [25]: 0.6 nM
EC50 [26]: 0.32 nM
bioavailability [27]: 31%
solubility thermodynamic [28]: < 1 µg/mL
half-life [29]: 4.3 h
EC50 [30]: 0.4 nM
Vd [31]: 2.8 L/kg
EC50 [32]: 0.34 nM
concentration at 8 h [33]: 620 ng/mL
Cmax [34]: 2100 ng/mL
AUC(0-inf) [35]: 23700 ng·h/mL
EC50 [36]: 0.22 nM

SMILES: COc1c(C2(C(F)F)CC2)cc(-n2ccc(=O)[nH]c2=O)c2ncc(-c3ccc(NS(C)(=O)=O)cc3)cc12
EC50 [1]: 95 nM
CLH [37]: 0.1 uL/min/10^6 cells
EC50 [2]: 16 nM
CLH [38]: 1.7 uL/min/10^6 cells
